The source of these data is ChEMBL document CHEMBL1125288, “Structure-activity relationships of 1-[(2-hydroxyethoxy)methyl]-6-(phenylthio)thymine analogues: effect of substitutions at the C-6 phenyl ring and at the C-5 position on anti-HIV-1 activity” (J Med Chem, 1992).

Experiment [1] can be described thus: Concentration required to achieve 50% protection of MT-4 cells against the cytopathic effect of HIV-1. It is filed as functional, cell-based. Particulars: Homo sapiens, MT4. The essentials:
(§1)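 MT-4 cells at 1 × 10^6 cells/mL were infected with HIV-1 (HTLV-IIIB) or HIV-2 (LAV-2ROD) at an MOI of 0.02 (virus titrated as CCID50 in MT-4). Cells were plated immediately onto serial compound dilutions from DMSO stocks of 50 mM or higher. After 4 days at 37 °C, viable cells were counted by MTT.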

The subject of the next experiment is MT4. Briefly: Concentration required to reduce the viability of mock-infected MT-4 cells by 50%. To be noted: Homo sapiens. It is filed as functional. The gist of the method:
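Mock-infected MT-4 cells were run in parallel with the antiviral assay: 1 × 10^6 cells/mL, serial compound dilutions, 4 days at 37 °C.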

A short description of experiment [2]: Concentration of compound required to reduce the viability of mock-infected PBL(peripheral blood lymphocytes) cells. by 50%. It is filed as functional. To be noted: Homo sapiens.
Experiment [3] can be described thus: Concentration required inhibit HIV-2 (LAV-2ROD)replication in MT-4 cells. It is filed as functional, cell-based. To be noted: Homo sapiens, MT4. The essentials:
as §1

The nature of experiment [4]: Concentration required inhibit HIV-1 (HTLV-IIIb strain) replication in PBL(peripheral blood lymphocytes) cells. It is filed as functional, cell-based. To be noted: Homo sapiens. The essentials:
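Phytohemagglutinin-stimulated PBL at 1 × 10^6 cells/mL were infected with HIV-1 HTLV-IIIB at an MOI of 0.2 and cultured at 37 °C with varied compound concentrations. On day 4 cells were subcultured 1:5 into fresh medium with compound. On day 7, p24 antigen in the supernatant was measured by sandwich ELISA, and EC50 was derived.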

Experiment [5] in a line: Concentration of compound required to reduce the viability of mock-infected HIV-2 (LAV-2ROD)/MT-4 cells by 50%. It is filed as functional. Particulars: Homo sapiens, MT4. The gist of the method: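 Mock-infected MT-4 cells, run in parallel with the HIV-2 LAV-2ROD antiviral assay. Cells at 1 × 10^6 cells/mL were plated into wells holding serial compound dilutions, with DMSO stocks at 50 mM or higher. After 4 days at 37 °C, viable cells were counted by the MTT method.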

Regarding `Cc1c(Sc2ccc(Cl)cc2)n(COCCO)c(=O)[nH]c1=O`, in experiment [1], the EC50 – broadly, the concentration giving half of the maximal effect – is over 250 µM. Moreover, the CC50 (commonly the concentration that lowers cell viability or growth by half) in the experiment on MT4 is over 250 µM.
Take `Cc1c(Sc2cccc(CO)c2)n(COCCO)c(=O)[nH]c1=O`: the EC50 in experiment [1] was over 292 µM. This molecule registered a CC50 in the experiment on MT4 of 292 µM.
Molecule `Cc1c(Sc2cc(Cl)cc(Cl)c2)n(COCCO)c(=O)[nH]c1=O` came in with an EC50 in experiment [1] of 1.3 µM. Further, in the experiment with MT4, the CC50 was determined as 130 µM.
The matching figures for `Cc1c(Sc2ccc(C#N)cc2)n(COCCO)c(=O)[nH]c1=O`: over 250 µM and over 250 µM.
As for `Cc1c(Sc2ccccc2Cl)n(COCCO)c(=O)[nH]c1=O`, the EC50 in experiment [1] is over 130 µM. In the experiment with MT4, it took 130 µM to reach half-maximal cytotoxicity (CC50).
The matching figures for `CC(=O)c1ccc(Sc2c(C)c(=O)[nH]c(=O)n2COCCO)cc1`: over 110 µM and 110 µM.
The matching figures for `Cc1c(Sc2ccc([N+](=O)[O-])cc2)n(COCCO)c(=O)[nH]c1=O`: over 190 µM and 190 µM.
Regarding `COc1ccc(Sc2c(C)c(=O)[nH]c(=O)n2COCCO)cc1`, the EC50 in experiment [1] was over 250 µM. In the experiment with MT4, the cytotoxic concentration (CC50) is over 250 µM.
In turn, `CC(=O)c1cccc(Sc2c(C)c(=O)[nH]c(=O)n2COCCO)c1` showed an EC50 in experiment [1] of 7.3 µM. Further, the CC50 in the experiment with MT4 stood at 228 µM.
The corresponding values for `O=C(Nc1ccccc1)c1c(Sc2ccccc2)n(COCCO)c(=O)[nH]c1=O` are over 18 µM and 18 µM.
The matching figures for `Cc1c(Sc2ccc(O)cc2)n(COCCO)c(=O)[nH]c1=O`: over 277 µM and 277 µM.
With `Cc1cc(C)cc(Sc2c(C)c(=O)[nH]c(=S)n2COCCO)c1`, it took 0.22 µM to reach a half-maximal effect in experiment [1] (EC50). The CC50 with MT4 turned out to be 172 µM.
The matching figures for `Cc1c(Sc2ccc(F)cc2)n(COCCO)c(=O)[nH]c1=O`: over 250 µM and over 250 µM.
Consider `Cc1c(Sc2cccc(C(=O)O)c2)n(COCCO)c(=O)[nH]c1=O`, for which the EC50 in experiment [1] is over 352 µM. In the experiment on MT4, this molecule displayed a CC50 of 352 µM.
`Cc1cccc(Sc2c(C)c(=O)[nH]c(=O)n2COCCO)c1`: the EC50 in experiment [1] stood at 2.6 µM. Besides, it took 420 µM to reach half-maximal cytotoxicity in the experiment with MT4 (CC50).
The matching figures for `Cc1c(Sc2cccc(I)c2)n(COCCO)c(=O)[nH]c1=O`: 10 µM and 106 µM.
In the experiment with MT4, `CCc1c(Sc2cc(C)cc(C)c2)n(COCCO)c(=O)[nH]c1=O` came in with a half-maximal cytotoxic concentration (CC50) of 149 µM.
In experiment [1], `Cc1ccc(Sc2c(C)c(=O)[nH]c(=O)n2COCCO)cc1` yielded an EC50 of 220 µM. Also, the CC50 with MT4 is over 250 µM.
The matching figures for `COC(=O)c1cccc(Sc2c(C)c(=O)[nH]c(=O)n2COCCO)c1`: 7.9 µM and 221 µM.
Consider `Cc1c(Sc2cccc([N+](=O)[O-])c2)n(COCCO)c(=O)[nH]c1=O`, for which, in experiment [1], the 50% effective concentration (EC50) is 34 µM. For the same molecule, the CC50 with MT4 was 170 µM.
`CCCc1c(Sc2ccccc2)n(COCCO)c(=O)[nH]c1=O` showed an EC50 in experiment [1] of 3.4 µM. This molecule also registered a CC50 in the experiment with MT4 of 244 µM.
The corresponding values for `COc1cccc(Sc2c(C)c(=O)[nH]c(=O)n2COCCO)c1` are 22 µM and over 250 µM.
The matching figures for `Cc1c(Sc2ccccc2[N+](=O)[O-])n(COCCO)c(=O)[nH]c1=O`: 140 µM and over 250 µM.
With `C=CCc1c(Sc2ccccc2)n(COCCO)c(=O)[nH]c1=O`, in experiment [1], the concentration giving a half-maximal response (EC50) came out at 2.5 µM. In the experiment with MT4, the CC50 was 183 µM.
As to `CC(C)c1c(Sc2ccccc2)n(COCCO)c(=O)[nH]c1=O`, a half-maximal effect in experiment [1] (EC50) was put at 0.063 µM. In the experiment on MT4, it took 231 µM to reach half-maximal cytotoxicity (CC50).
As for `Cc1cc(C)cc(Sc2c(C)c(=O)[nH]c(=O)n2COCCO)c1`, it took 243 µM to reach half-maximal cytotoxicity in the experiment with MT4 (CC50).
`Cc1c(Sc2cccc(C(C)(C)C)c2)n(COCCO)c(=O)[nH]c1=O`: it took 12 µM to reach a half-maximal effect in experiment [1] (EC50). In the experiment with MT4, this molecule returned a 50% cytotoxic concentration (CC50) of 75 µM.
As to `Cc1cc(C)cc(Sc2c(C(C)C)c(=O)[nH]c(=O)n2COCCO)c1`, the half-maximal cytotoxic concentration (CC50) with MT4 was 128 µM.
`Cc1c(Sc2cccc(F)c2)n(COCCO)c(=O)[nH]c1=O` yielded an EC50 in experiment [1] of 3.3 µM. In addition, the CC50 with MT4 was determined as 282 µM.
Consider `COc1ccccc1Sc1c(C)c(=O)[nH]c(=O)n1COCCO`, for which the EC50 in experiment [1] stood at 19 µM. In addition, the CC50 with MT4 was over 250 µM.
On to `CCc1c(Sc2ccccc2)n(COCCO)c(=O)[nH]c1=O`, for which the cytotoxic concentration (CC50) in experiment [2] stood at 108 µM; in the experiment with MT4, 400 µM; in experiment [5], 400 µM. Moreover, the figures for the EC50 in experiment [3], in experiment [1] and in experiment [4] were over 400 µM, 0.12 µM and 0.19 µM, respectively.
`Cc1c(Sc2cccc(C#N)c2)n(COCCO)c(=O)[nH]c1=O` came in with an EC50 in experiment [1] of 10 µM. In addition, it took 234 µM to reach half-maximal cytotoxicity in the experiment with MT4 (CC50).
The matching figures for `Cc1c(Sc2cccc(O)c2)n(COCCO)c(=O)[nH]c1=O`: 82 µM and 446 µM.
In experiment [1], `Cc1c(Sc2cccc(Br)c2)n(COCCO)c(=O)[nH]c1=O` registered an EC50 of 5.7 µM. In addition, half-maximal cytotoxicity in the experiment with MT4 (CC50) was put at 141 µM.
The matching figures for `Cc1ccccc1Sc1c(C)c(=O)[nH]c(=O)n1COCCO`: 71 µM and over 250 µM.
The corresponding values for `Cc1c(Sc2ccccc2)n(COCCO)c(=S)[nH]c1=O` are 0.98 µM and 123 µM.
The corresponding values for `COC(=O)c1c(Sc2ccccc2)n(COCCO)c(=O)[nH]c1=O` are over 6.6 µM and 6.6 µM.
Regarding `Cc1c(Sc2cccc(C(N)=O)c2)n(COCCO)c(=O)[nH]c1=O`, the concentration giving a half-maximal response (EC50) in experiment [1] is over 306 µM. The half-maximal cytotoxic concentration (CC50) with MT4 was 306 µM.
The matching figures for `CCc1cccc(Sc2c(C)c(=O)[nH]c(=O)n2COCCO)c1`: 2.7 µM and 181 µM.
The matching figures for `Cc1c(Sc2cccc(Cl)c2)n(COCCO)c(=O)[nH]c1=O`: 13 µM and 210 µM.
The matching figures for `CCc1c(Sc2cc(Cl)cc(Cl)c2)n(COCCO)c(=O)[nH]c1=O`: 0.014 µM and 51 µM.
For `Cc1c(Sc2cccc(C(F)(F)F)c2)n(COCCO)c(=O)[nH]c1=O`, the EC50 in experiment [1] is 45 µM. Also, it took 196 µM to reach half-maximal cytotoxicity in the experiment with MT4 (CC50).
As for `Cc1c(Sc2ccccc2)n(COCCO)c(=O)[nH]c1=O` [HEPT], the values for the CC50 (in experiment [2]; with MT4; in experiment [5]) were 640 µM, 743 µM and 740 µM, respectively. Moreover, the results for the EC50 in experiment [3], in experiment [1] and in experiment [4] were over 250 µM, 7 µM and 7.9 µM, respectively.
Consider `Cc1cn([C@H]2C[C@H](N=[N+]=[N-])[C@@H](CO)O2)c(=O)[nH]c1=O` [ZIDOVUDINE], for which it took 0.006 µM to reach a half-maximal effect in experiment [1] (EC50). The molecule further showed a CC50 with MT4 of 7.8 µM.
